Measurements reported in ChEMBL document CHEMBL3272300, “Mapping the dopamine receptor. 1. Features derived from modifications in ring E of the neuroleptic butaclamol” (J Med Chem, 1979).
Activity calls are given as the source filed them. No cut-off for these calls is given here.

Legend:
Rattus norvegicus [1] = experiment: Inhibition of epinephrine-induced mortality in ip dosed Sprague-Dawley rat compound administered 1 hr prior challenge measured over 24 hrs; type: functional
Outline: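 Groups of six or more rats (220–225 g) given graded ip doses; 1 h later epinephrine bitartrate 0.25 mg/kg iv, a dose lethal to untreated rats. Deaths recorded over 24 h. Protective ED50 (dose protecting 50% of rats from lethality) calculated by Litchfield–Wilcoxon method.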

Rattus norvegicus [2] = experiment: Behavioral effect in Sprague-Dawley rat assessed as inhibition of d-amphetamine-induced stereotyped behaviour at 20 mg/kg, ip administered 15 mins post challenge measured every 15 mins for 4 hrs post challenge; type: functional, organism-based; parameters: dose 20 mg/kg
Outline: (§1)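 Rats (160–180 g), groups of four or more, given d-amphetamine 10 mg/kg ip, then graded ip doses of test agent or vehicle 15 min later; highest dose 20 mg/kg. Behaviour scored 0 (normal), 1 (excited), 2 (stereotyped) every 15 min for 4 h after amphetamine. MED = lowest dose antagonizing all amphetamine behavioural effects over the 4-h period.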

Rattus norvegicus [3] = experiment: Induction of catalepsy in Sprague-Dawley rat at 5 mg/kg, ip measured after 1 to 24 hrs; type: organism-based; parameters: dose 5 mg/kg, route intraperitoneal; settings: in vivo
Outline: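 Rats (160–180 g), six per group, dosed ip at 5 mg/kg. Catalepsy scored at 1, 2, 4, 6 and 24 h by Wirth stages III and IV; highest mean cataleptic score given as percent of maximum attainable score.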

Rattus norvegicus [4] = experiment: Behavioral effect in ip dosed Sprague-Dawley rat assessed as inhibition of d-amphetamine-induced stereotyped behaviour compound administered 15 mins post challenge measured every 15 mins for 4 hrs post challenge; type: functional; settings: read-out: MED; outline: as §1
Mus musculus = experiment: Inhibition of isolation-induced fighting behaviour in ip dosed Swiss albino mouse measured after 30 mins to 3 hrs; type: functional
Outline: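 Albino mice (14–16 g) isolated 4–5 weeks; pairs showing maximal fighting in a morning control session were dosed ip and retested at 30 min and 3 h in 5-min observations. All-or-none: effective if no fighting episode; ED50 = dose abolishing fighting in 50% of pairs, by Litchfield–Wilcoxon.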

Rattus norvegicus [5] = experiment: Behavioral effect in ip dosed Sprague-Dawley rat assessed as reduction in conditioned avoidance response compound administered 30 mins prior testing; type: functional
Outline: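 Morpurgo discrimination box: trained rats (250–400 g) must leave start chamber for lighted exit within 10 s or get shock. Two-trial control session before dosing; graded ip doses to groups of six or more; ten trials run 30 min post-injection. Avoidance failures expressed as percent of trials; ED50 = dose giving 50% failure.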

SMILES	ED50 (Rattus norvegicus [1])	Activity (Rattus norvegicus [2])	Activity (Rattus norvegicus [3])	minimal effective dose (Rattus norvegicus [4])	ED50 (Mus musculus)	ED50 (Rattus norvegicus [5])
CC(C)(C)C1CCN2C[C@H]3c4ccccc4CCc4cccc(c43)[C@@H]2C1 (some centres not stated)	19 mg/kg	inactive	93%	0.62 mg/kg	2.1 mg/kg	0.8 mg/kg
c1ccc2c(c1)CCc1cccc3c1[C@H]2CN1CCCC[C@@H]31		inactive				
CC(C)(C)C1CCN2C[C@H]3c4ccccc4CCc4cccc(c43)[C@H]2C1 (relative stereo)		inactive				
CC(C)(C)[C@@]1(O)CC[C@@H]2c3cccc4c3[C@@H](CN2C1)c1ccccc1CC4 (relative stereo)		inactive				
CC(C)(C)[C@]1(O)CC[C@H]2c3cccc4c3[C@@H](CN2C1)c1ccccc1CC4 (relative stereo)		inactive				
O[C@H]1CCN2C[C@H]3c4ccccc4CCc4cccc(c43)[C@@H]2C1 (relative stereo)		inactive				
c1ccc2c(c1)CCc1cccc3c1[C@H]2CN1CCC2(C[C@@H]31)OCCO2 (relative stereo)		inactive				
CC(C)(C)[C@]1(O)CCN2C[C@H]3c4ccccc4CCc4cccc(c43)[C@@H]2C1 [BUTACLAMOL]	15 mg/kg		60%	0.62 mg/kg	1.9 mg/kg	0.64 mg/kg
